In ChEMBL document CHEMBL3297663, “Synthesis and evaluation of (E)-2-(acrylamido)cyclohex-1-enecarboxylic acid derivatives as HCA1, HCA2, and HCA3 receptor agonists” (Bioorg Med Chem, 2014) one finds inhibition, EC50 and Emax data, which are given here for 31 compounds.

Assay type in all cases: functional, cell-based
Assay [1] deals with Hydroxycarboxylic acid receptor 1 (Homo sapiens) (UniProt Q9BXC0). Put plainly: Agonist activity at human HCA1 receptor expressed in Flp-In-293 cells assessed as inhibition of forskolin-induced cAMP accumulation at 50 uM after 30 mins. In a few lines:
(§1)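 Flp-In-293 cells stably transfected with HCA receptor plasmids were plated at 10,000 cells/well. They were stimulated with forskolin plus compound for 30 min in PBS with 2% BSA and 0.5 mM IBMX. Inhibition of cAMP accumulation at a single compound concentration is expressed as % of the forskolin-stimulated level (set to 100%). Values are mean ± SD of at least three experiments, each in duplicate.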

The target in assay [2] is T1, Hydroxycarboxylic acid receptor 2 (Homo sapiens, UniProt Q8TDS4). The experiment in a line: Agonist activity at human HCA2 receptor expressed in Flp-In-293 cells assessed as inhibition of forskolin-induced cAMP accumulation after 30 mins. The procedure, abridged:
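EC50 values come from an intracellular cAMP assay in Flp-In-293 cells stably expressing the receptor (10,000 cells/well). Cells were co-incubated 30 min with forskolin and compound in PBS, 2% BSA and 0.5 mM IBMX. Values are mean ± SD of at least three experiments, each in duplicate.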
Background: Cyclic AMP is a second messenger, typically raised through Gs and lowered through Gi signalling.

The target of assay [3] is Hydroxycarboxylic acid receptor 3 (Homo sapiens) (UniProt P49019). The experiment in a line: Agonist activity at human HCA3 receptor expressed in Flp-In-293 cells assessed as inhibition of forskolin-induced cAMP accumulation at 50 uM after 30 mins. In a few lines: as §1
Hydroxycarboxylic acid receptor 3 (Homo sapiens), sequence (P49019 whole entry): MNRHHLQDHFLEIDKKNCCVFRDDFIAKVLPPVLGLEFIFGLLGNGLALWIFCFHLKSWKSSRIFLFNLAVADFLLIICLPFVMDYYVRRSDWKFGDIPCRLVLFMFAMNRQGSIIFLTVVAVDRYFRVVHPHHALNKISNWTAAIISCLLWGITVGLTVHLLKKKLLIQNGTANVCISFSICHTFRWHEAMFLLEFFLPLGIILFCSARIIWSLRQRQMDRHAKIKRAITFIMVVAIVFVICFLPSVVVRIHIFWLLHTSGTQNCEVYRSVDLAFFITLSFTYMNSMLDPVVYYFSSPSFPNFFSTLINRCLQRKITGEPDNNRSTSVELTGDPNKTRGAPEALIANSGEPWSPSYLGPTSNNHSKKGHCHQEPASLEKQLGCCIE
In assay [4] the target is T1, Hydroxycarboxylic acid receptor 2. The experiment in a line: Agonist activity at human HCA2 receptor expressed in Flp-In-293 cells assessed as inhibition of forskolin-induced cAMP accumulation at 50 uM after 30 mins. The procedure, abridged:
as §1

For assay [5], the target named is Hydroxycarboxylic acid receptor 1 (Homo sapiens) (UniProt Q9BXC0). Put plainly: Agonist activity at human HCA1 receptor expressed in Flp-In-293 cells assessed as inhibition of forskolin-induced cAMP accumulation up to 50 uM after 30 mins. In a few lines: (§2)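 Stable HCA-expressing Flp-In-293 cells (10,000/well) were treated with compound plus forskolin for 30 min in PBS containing 2% BSA and 0.5 mM IBMX. The value is the maximal % inhibition of forskolin-stimulated cAMP, with the forskolin-only level taken as 100%. Data are mean ± SD from at least three experiments, each in duplicate.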
Hydroxycarboxylic acid receptor 1 (Homo sapiens), sequence (Q9BXC0 whole entry): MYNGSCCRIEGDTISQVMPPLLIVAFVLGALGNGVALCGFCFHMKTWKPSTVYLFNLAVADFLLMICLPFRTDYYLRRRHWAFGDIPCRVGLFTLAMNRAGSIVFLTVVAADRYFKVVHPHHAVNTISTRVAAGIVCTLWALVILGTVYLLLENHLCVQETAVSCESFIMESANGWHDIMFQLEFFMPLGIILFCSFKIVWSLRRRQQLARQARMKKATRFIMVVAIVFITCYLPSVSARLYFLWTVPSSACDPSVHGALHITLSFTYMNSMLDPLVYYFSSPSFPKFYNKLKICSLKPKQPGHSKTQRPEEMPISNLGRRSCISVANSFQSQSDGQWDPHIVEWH

Assay [6] deals with Hydroxycarboxylic acid receptor 3 (Homo sapiens) (UniProt P49019). The experiment in a line: Agonist activity at human HCA3 receptor expressed in Flp-In-293 cells assessed as inhibition of forskolin-induced cAMP accumulation up to 50 uM after 30 mins. The procedure, abridged:
as §2

In assay [7] the target is T1, Hydroxycarboxylic acid receptor 2. Put plainly: Agonist activity at human HCA2 receptor expressed in Flp-In-293 cells assessed as inhibition of forskolin-induced cAMP accumulation up to 50 uM after 30 mins. In a few lines: as §2

The source made the active and inactive calls. The calls are words filed in the database; no cut-off is given here.

T1 sequence (Q8TDS4 whole entry): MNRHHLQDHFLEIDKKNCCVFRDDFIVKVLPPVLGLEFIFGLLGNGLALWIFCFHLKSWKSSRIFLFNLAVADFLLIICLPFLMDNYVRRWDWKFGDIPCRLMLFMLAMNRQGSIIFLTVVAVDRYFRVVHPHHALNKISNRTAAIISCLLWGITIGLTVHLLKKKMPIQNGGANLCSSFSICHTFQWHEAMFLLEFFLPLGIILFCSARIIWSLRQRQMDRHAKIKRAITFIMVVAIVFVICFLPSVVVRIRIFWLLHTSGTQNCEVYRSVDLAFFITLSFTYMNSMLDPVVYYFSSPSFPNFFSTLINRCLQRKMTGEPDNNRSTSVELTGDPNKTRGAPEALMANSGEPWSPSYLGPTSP

For `Cc1ccc2cc(CCC(=O)NC3=C(C(=O)O)CCCC3)ccc2n1`, the inhibition (usually the relative decrease from the control value, in per cent) worked out at 23% in assay [1] and 54% in assay [3]. In addition, the EC50 (commonly the concentration at which the effect is half-maximal) in assay [2] worked out at 36.4 µM. Also, the Emax (in general, the greatest response seen or fitted, relative to the assay's reference) in assay [2] came out at 82%.

Consider `COc1nc2ccccc2cc1/C=C/C(=O)NC1=C(C(=O)O)CCCC1`, for which the inhibition in assay [4] was 59%; in assay [1], 27%; in assay [3], 58%.

Regarding `O=C(/C=C/c1ccc2cc(O)ccc2c1)NC1=C(C(=O)O)CCCC1`, in assay [5], the inhibition result was “inactive”. Moreover, in assay [2], the EC50 was found to be 1.4 µM and the Emax was 96%. In addition, the inhibition result in assay [6] was “inactive”.

Turning to `COc1ccc2nc(Cl)c(/C=C/C(=O)NC3=C(C(=O)O)CCCC3)cc2c1`, in assay [1], the inhibition came out at 21%. In assay [2], the EC50 worked out at 6.3 µM and the Emax amounted to 86%. Further, the inhibition entry in assay [6] was “inactive”.

In the case of `O=C(/C=C/c1ccc2c(c1)OCO2)NC1=C(C(=O)O)CCCC1`, the inhibition entry in assay [5] was “inactive”. Further, in assay [2], the EC50 stood at 5.8 µM and the Emax is 83%. Moreover, the inhibition in assay [3] was found to be 26%.

`O=C(/C=C/c1ccc2ccccc2n1)NC1=C(C(=O)O)CCCC1`: in assay [5], the inhibition entry is “inactive”. Moreover, in assay [2], the EC50 worked out at 4.1 µM and the Emax amounted to 99%. Moreover, the inhibition result in assay [6] was “inactive”.

With `O=C(O)C1=C(NC(=O)[C@H]2C[C@H]2c2ccc3ccccc3c2)CCCC1` (racemic), the inhibition in assay [4] was found to be 34%. In addition, the inhibition result in assay [5] and in assay [6] was “inactive” each time.

Take `O=C(/C=C/c1ccc2ncccc2c1)NC1=C(C(=O)O)CCCC1`: the inhibition in assay [4] worked out at 68%; in assay [1], 24%; in assay [3] it was 39%.

Turning to `O=C(/C=C/c1cc2c(cc1Cl)OCO2)NC1=C(C(=O)O)CCCC1`, the inhibition stood at 17% in assay [4], 34% in assay [1] and 59% in assay [3].

`O=C(/C=C/c1cc2c(cc1Br)OCO2)NC1=C(C(=O)O)CCCC1`: the figures for the inhibition in assay [4] and in assay [3] were 24% and 54%, respectively. Further, the inhibition entry in assay [5] was “inactive”.

Take `O=C(C#Cc1ccc2cc(O)ccc2c1)NC1=C(C(=O)O)CCCC1`: in assay [5], the inhibition entry was “inactive”. In addition, in assay [2], the EC50 was 0.9 µM and the Emax was 98%. Besides, in assay [6], the inhibition result was “inactive”.

On to `O=C(CCc1ccc2cc(O)ccc2c1)NC1=C(C(=O)O)CCCC1`, for which, in assay [1], the inhibition was 26%. In addition, in assay [2], the EC50 turned out to be 1.9 µM and the Emax was 97%. Also, the inhibition result in assay [6] was “inactive”.

For the compound `O=C(/C=C/C#Cc1ccccc1)NC1=C(C(=O)O)CCCC1`, in assay [5], the inhibition result is “inactive”. Moreover, in assay [2], the EC50 was found to be 3.6 µM and the Emax stood at 90%. Besides, the inhibition in assay [3] stood at 56%.

For `COc1cc2nc(/C=C/C(=O)NC3=C(C(=O)O)CCCC3)ccc2c(OC)c1OC`, the inhibition in assay [4] was found to be 53%; in assay [1], 38%; in assay [3], 61%.

As for `O=C(CCc1ccc2ncccc2c1)NC1=C(C(=O)O)CCCC1`, the inhibition in assay [4] was 70%; in assay [1], 26%; in assay [3], 60%.

In the case of `O=C(CCc1ccc2c(c1)OCO2)NC1=C(C(=O)O)CCCC1`, the inhibition in assay [1] is 28%. Further, in assay [2], the EC50 was determined as 51.6 µM and the Emax is 85%. For the same compound, the inhibition in assay [3] amounted to 62%.

In the case of `O=C(O)C1=C(NC(=O)[C@@H]2C[C@H]2c2ccc3ccccc3c2)CCCC1` (racemic), the figures for the inhibition in assay [1] and in assay [3] were 40% and 55%, respectively. Also, the EC50 in assay [2] was 12.5 µM. Also, the Emax in assay [2] was determined as 96%.

Take `COc1ccc2cc(/C=C/C(=O)NC3=C(C(=O)O)CCCC3)ccc2c1`: the inhibition in assay [1] was 26%. In addition, the inhibition result in assay [7] and in assay [6] was “inactive” throughout.

In the case of `O=C(CCc1ccc2ccccc2c1)NC1=C(C(=O)O)CCCC1`, the inhibition in assay [1] turned out to be 41%. For the same compound, in assay [2], the EC50 was found to be 8.3 µM and the Emax turned out to be 97%. Besides, the inhibition in assay [3] was found to be 66%.

Take `COc1ccc(/C=C/C(=O)NC2=C(C(=O)O)CCCC2)cc1OC`: the inhibition worked out at 51% in assay [4], 31% in assay [1] and 58% in assay [3].

Take `O=C(/C=C/c1ccc2c(c1)OCCO2)NC1=C(C(=O)O)CCCC1`: in assay [5], the inhibition result is “inactive”. For the same compound, in assay [2], the EC50 is 6.8 µM and the Emax was 93%. For the same compound, in assay [3], the inhibition was 66%.

For the compound `O=C(/C=C/c1ccc2ccccc2c1)NC1=C(C(=O)O)CCCC1`, in assay [1], the inhibition worked out at 14%. Moreover, in assay [2], the EC50 stood at 4.5 µM and the Emax stood at 94%. Also, in assay [6], the inhibition result was “inactive”.

Consider `O=C(/C=C/c1cccc2cccnc12)NC1=C(C(=O)O)CCCC1`, for which the inhibition result in assay [5] and in assay [7] was “inactive” throughout. In assay [3], the inhibition stood at 54%.

Consider `O=C(/C=C/c1ccnc2ccccc12)NC1=C(C(=O)O)CCCC1`, for which the inhibition entry in assay [5], in assay [7] and in assay [6] was “inactive” each time.

In the case of `O=C(/C=C/c1cc2ccccc2nc1Cl)NC1=C(C(=O)O)CCCC1`, the inhibition in assay [1] was determined as 37%. In addition, in assay [2], the EC50 is 27.4 µM and the Emax was 79%. In assay [3], the inhibition came to 52%.

On to `COc1ccc2nc(Cl)c(CCC(=O)NC3=C(C(=O)O)CCCC3)cc2c1`, for which the inhibition in assay [1] was determined as 24%. In addition, in assay [2], the EC50 stood at 4.1 µM and the Emax was 91%. In addition, the inhibition in assay [3] came to 53%.

Regarding `O=C(/C=C/c1ccc2cccc(O)c2n1)NC1=C(C(=O)O)CCCC1`, the inhibition in assay [4] stood at 27%. Further, the inhibition entry in assay [5] and in assay [6] was “inactive” each time.

As to `COc1cc(/C=C/C(=O)NC2=C(C(=O)O)CCCC2)cc(Br)c1OC`, the inhibition in assay [4] came out at 23%; in assay [3], 46%. The inhibition entry in assay [5] is “inactive”.

As to `Cc1ccc2cc(/C=C/C(=O)NC3=C(C(=O)O)CCCC3)ccc2n1`, the inhibition result in assay [5], in assay [7] and in assay [6] was “inactive” in each case.

With `COc1ccc(/C=C/C(=O)NC2=C(C(=O)O)CCCC2)c(Cl)c1OC`, the inhibition in assay [1] turned out to be 36%. Moreover, in assay [2], the EC50 came out at 26.3 µM and the Emax amounted to 95%. Moreover, the inhibition in assay [3] was found to be 48%.

For `O=C(CCc1cccc2cccnc12)NC1=C(C(=O)O)CCCC1`, the inhibition in assay [4] amounted to 60%; in assay [3], 55%. For the same compound, in assay [5], the inhibition entry was “inactive”.
